According to ChEMBL document CHEMBL1137258 (J Med Chem, 2006):

Legend:
[1] = tested on: RKO; experiment: Cytotoxicity against proliferating RKOp27 cells after 72 hrs by Alamar Blue assay; assay type: functional, cell-based; conditions: Homo sapiens
How it was run: (§1)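 Human colon carcinoma RKOp27 line carrying ponasterone-A-inducible p27kip1. Induction gives G1-arrested cells, and uninduced cells stay proliferating. Viability was read as metabolic activity by Alamar Blue. IC50 values are the mean ± SD of two independent experiments, each with quadruplicate samples per concentration.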

[2] = tested on: RKO; experiment: Cytotoxicity against cell cycle arrested RKOp27 cells after 72 hrs by alamar blue assay; assay type: functional, cell-based; conditions: Homo sapiens; how it was run: as §1
[3] = target: Tubulin (Bos taurus); experiment: Inhibition of [3H]colchicine binding to beta tubulin
[4] = tested on: RKO; experiment: Cytotoxicity against RKOp27 cells at 30 uM after 72 hrs by alamar blue assay; assay type: functional, cell-based; conditions: Homo sapiens
[5] = target: Tubulin (Bos taurus, UniProt Q6B856+Q862L2+Q862F3); experiment: Inhibition of MAP containing bovine brain tubulin polymerization; assay type: functional

| Compound | IC50 [1] [µM] | IC50 [2] [µM] | IC50 [3] [µM] | Activity [4] | IC50 [5] [µM] |
| --- | --- | --- | --- | --- | --- |
| Cc1cn(-c2csc(Nc3ccc(Br)cc3)n2)c(C)n1 | 0.4 | 45 | 4 | – | – |
| COc1ccc(Nc2nc(-n3cc(C)nc3C)cs2)cc1 | 0.25 | > 100 | 7.5 | – | – |
| Cc1nccn1-c1csc(Nc2ccc(Br)cc2)n1 | 30 | > 100 | – | Not toxic | – |
| COc1ccc(Nc2nc(-n3cnc4ccccc43)cs2)cc1 | > 100 | > 100 | – | – | – |
| Cc1nc2ccccc2n1-c1csc(Nc2cccc(Br)c2)n1 | 36 | 85 | – | – | – |
| COc1ccc(Nc2nc(-n3c(C)nc4ccccc43)cs2)cc1 | 0.025 | 52.5 | 0.75 | – | 1.25 |
| Cc1nc2ccccc2n1-c1csc(Nc2ccc(S(N)(=O)=O)cc2)n1 | 45 | 95 | – | – | – |
| COc1cc2c(c(OC)c1OC)-c1ccc(OC)c(=O)cc1[C@@H](NC(C)=O)CC2 [COLCHICINE] | 0.016 | > 5 | – | – | – |
| Cc1nc2ccccc2n1-c1csc(Nc2ccccc2)n1 | 40 | 50 | – | – | – |
| COc1ccc(Nc2nc(-n3ccnc3C)cs2)cc1 | 1.6 | > 100 | 8 | – | – |
| Cc1ccc(Nc2nc(-n3ccnc3C)cs2)cc1 | 0.45 | > 100 | 0.75 | – | 3 |
| COc1cc([C@@H]2c3cc4c(cc3[C@H](O)[C@H]3COC(=O)[C@H]23)OCO4)cc(OC)c1OC [PODOFILOX] | 0.029 | > 0.5 | – | – | – |
| Brc1ccc(Nc2nc(-n3cnc4ccccc43)cs2)cc1 | > 100 | > 100 | 100 | – | – |
| c1ccc(Nc2nc(-n3cnc4ccccc43)cs2)cc1 | > 100 | > 100 | – | – | – |
| Cc1ccc(Nc2nc(-n3cc(C)nc3C)cs2)cc1 | 0.2 | > 100 | 6.25 | – | – |
| Cc1cn(-c2csc(Nc3cccc(Br)c3)n2)c(C)n1 | > 100 | > 100 | – | – | – |
| COc1cccc(Nc2nc(-n3c(C)nc4ccccc43)cs2)c1 | 40 | 60 | – | – | – |
| Cc1nc2ccccc2n1-c1csc(Nc2ccc(Br)cc2)n1 | 0.09 | 60 | 1.25 | – | 1.2 |
| COc1cccc(Nc2nc(-n3cc(C)nc3C)cs2)c1 | 22.5 | 60 | – | – | – |
| Cc1nccn1-c1csc(Nc2ccc(S(N)(=O)=O)cc2)n1 | 49 | > 100 | – | – | – |
| Cc1nccn1-c1csc(Nc2cccc(Br)c2)n1 | > 100 | > 100 | – | – | – |
| Cc1nccn1-c1csc(Nc2ccccc2)n1 | 32.5 | > 100 | – | – | – |
| COc1cccc(Nc2nc(-n3ccnc3C)cs2)c1 | 22.5 | > 100 | – | – | – |
| c1ccc(Nc2nc(-n3ccnc3)cs2)cc1 | > 100 | > 100 | – | – | – |
| Cc1nc(C)c(-c2csc(Nc3ccc(Br)cc3)n2)s1 | 0.7 | 30 | 1 | – | – |
| COc1ccc(Nc2nc(-n3ccnc3)cs2)cc1 | > 100 | > 100 | – | – | – |
